From ChEMBL document CHEMBL1932924, “Design, synthesis, and biological evaluation of 4-phenylpyrrole derivatives as novel androgen receptor antagonists” (Bioorg Med Chem, 2012) come the findings set out here.

In data set [1] the target is T1, Androgen receptor (Homo sapiens, UniProt P10275, T878A). Description: Agonist activity at human androgen receptor T877A mutant expressed in COS7 cells assessed as luciferase activity after 24 hrs by reporter gene assay. It counts as functional, cell-based, COS-7.
The target of data set [2] is T1, Androgen receptor. The data set can be described thus: Antagonist activity at human androgen receptor T877A mutant expressed in COS7 cells assessed as inhibition of DHT-induced luciferase activity after 24 hrs by reporter gene assay. In kind it is functional, cell-based, COS-7.
In data set [3] the target is T2, Androgen receptor (Homo sapiens, UniProt P10275, W742C). The data set can be described thus: Agonist activity at human androgen receptor W741C mutant expressed in COS7 cells assessed as luciferase activity after 24 hrs by reporter gene assay. It counts as functional, cell-based, COS-7.
The target in data set [4] is T3, Androgen receptor (Homo sapiens, UniProt P10275).
T3 sequence (P10275 whole entry): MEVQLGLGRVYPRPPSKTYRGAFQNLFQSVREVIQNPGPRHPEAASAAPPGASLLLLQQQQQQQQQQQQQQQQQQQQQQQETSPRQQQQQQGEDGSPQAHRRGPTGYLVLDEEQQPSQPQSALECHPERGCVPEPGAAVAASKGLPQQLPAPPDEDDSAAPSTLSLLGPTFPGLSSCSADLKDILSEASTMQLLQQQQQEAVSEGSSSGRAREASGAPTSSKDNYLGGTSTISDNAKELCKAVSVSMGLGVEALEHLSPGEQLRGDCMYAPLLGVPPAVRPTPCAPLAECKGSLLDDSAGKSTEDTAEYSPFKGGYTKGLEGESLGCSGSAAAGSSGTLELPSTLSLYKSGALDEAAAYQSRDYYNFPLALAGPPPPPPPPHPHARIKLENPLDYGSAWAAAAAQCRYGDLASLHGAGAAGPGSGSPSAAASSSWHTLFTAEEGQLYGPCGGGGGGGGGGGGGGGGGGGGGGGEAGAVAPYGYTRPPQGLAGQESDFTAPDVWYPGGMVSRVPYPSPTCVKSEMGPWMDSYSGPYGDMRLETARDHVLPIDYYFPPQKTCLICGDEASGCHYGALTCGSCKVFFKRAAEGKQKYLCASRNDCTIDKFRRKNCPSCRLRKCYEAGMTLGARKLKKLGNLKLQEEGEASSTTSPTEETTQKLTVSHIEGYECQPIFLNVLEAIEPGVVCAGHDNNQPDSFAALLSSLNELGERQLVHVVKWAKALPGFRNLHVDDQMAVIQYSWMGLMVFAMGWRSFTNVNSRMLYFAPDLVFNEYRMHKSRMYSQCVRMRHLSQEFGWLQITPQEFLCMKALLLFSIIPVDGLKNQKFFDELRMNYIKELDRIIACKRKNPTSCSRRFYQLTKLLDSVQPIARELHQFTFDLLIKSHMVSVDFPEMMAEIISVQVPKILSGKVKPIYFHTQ
The data set can be described thus: Displacement of [17-alpha-methyl-3H]-mibolerone from human androgen receptor expressed in HEK293 derived FreeStyle293F cells after 3 hrs. In kind it is cell-based.

Data set [5] deals with T1, Androgen receptor. Description: Displacement of [17-alpha-methyl-3H]-mibolerone from human androgen receptor T877A mutant expressed in HEK293 derived FreeStyle293F cells after 3 hrs. In kind it is cell-based.
Data set [6] has as its target T3, Androgen receptor. Description: Antagonist activity at human androgen receptor expressed in COS7 cells assessed as inhibition of DHT-induced luciferase activity after 24 hrs by reporter gene assay. In kind it is functional, cell-based, COS-7.
The target in data set [7] is T3, Androgen receptor. Description: Agonist activity at human androgen receptor expressed in COS7 cells assessed as luciferase activity after 24 hrs by reporter gene assay. In kind it is functional, cell-based, COS-7.
Data set [8] addresses T2, Androgen receptor. Description: Antagonist activity at human androgen receptor W741C mutant expressed in COS7 cells assessed as inhibition of DHT-induced luciferase activity after 24 hrs by reporter gene assay. In kind it is functional, cell-based, COS-7.
Data set [9] is described as follows: Solubility in aqueous buffer solution at pH 6.8. It counts as physicochemical. In short, it runs like this:
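DMSO stock added to aqueous buffer at pH 6.8 and incubated. Precipitate removed by filtration; filtrate concentration measured by HPLC.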

Values after ≈ are worked out from the molar mass of the structure shown.

T1 sequence (P10275 whole entry T878A): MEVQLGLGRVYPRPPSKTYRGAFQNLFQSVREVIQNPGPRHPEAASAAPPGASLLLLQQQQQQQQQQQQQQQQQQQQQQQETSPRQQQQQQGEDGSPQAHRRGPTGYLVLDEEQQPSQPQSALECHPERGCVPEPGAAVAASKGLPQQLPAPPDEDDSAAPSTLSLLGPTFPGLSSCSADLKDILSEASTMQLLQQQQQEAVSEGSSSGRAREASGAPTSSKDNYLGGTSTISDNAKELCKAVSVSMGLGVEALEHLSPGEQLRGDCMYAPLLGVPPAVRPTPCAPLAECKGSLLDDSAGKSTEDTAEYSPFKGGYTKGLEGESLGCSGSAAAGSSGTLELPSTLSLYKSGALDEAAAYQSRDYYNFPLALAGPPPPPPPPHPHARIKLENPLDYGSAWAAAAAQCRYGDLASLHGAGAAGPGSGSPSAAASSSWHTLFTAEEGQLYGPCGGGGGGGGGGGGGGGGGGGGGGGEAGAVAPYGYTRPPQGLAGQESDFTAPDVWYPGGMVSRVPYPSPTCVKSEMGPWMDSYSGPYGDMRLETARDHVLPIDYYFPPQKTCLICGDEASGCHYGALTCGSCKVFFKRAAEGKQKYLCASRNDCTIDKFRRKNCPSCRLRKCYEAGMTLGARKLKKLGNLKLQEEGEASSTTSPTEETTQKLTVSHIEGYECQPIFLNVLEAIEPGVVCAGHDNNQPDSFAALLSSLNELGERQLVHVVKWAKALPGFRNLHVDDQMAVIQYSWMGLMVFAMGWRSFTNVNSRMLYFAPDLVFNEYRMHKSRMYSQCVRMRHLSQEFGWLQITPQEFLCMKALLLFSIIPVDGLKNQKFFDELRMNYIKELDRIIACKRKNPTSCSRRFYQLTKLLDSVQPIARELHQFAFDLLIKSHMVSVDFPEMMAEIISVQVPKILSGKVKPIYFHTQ
T2 sequence (P10275 whole entry W742C): as the sequence (P10275 whole entry T878A) above, with W742C, A878T counted along it

Regarding `CCOC(=O)c1c(-c2ccc([N+](=O)[O-])cc2)c(C)n(CCc2ccccc2)c1C`, the EC50 at Androgen receptor [1], on Androgen receptor [3] and on Androgen receptor [7] was greater than 10 µM in each case. In addition, the IC50 was 970 nM at Androgen receptor [2]; 150 nM at Androgen receptor [4]; 52 nM at Androgen receptor [5]; 4100 nM on Androgen receptor [6]; greater than 10 µM on Androgen receptor [8].
In the case of `CCOC(=O)c1c(C)[nH]c(C)c1-c1ccc([N+](=O)[O-])cc1`, the EC50 on Androgen receptor [1], at Androgen receptor [3] and on Androgen receptor [7] was greater than 10 µM throughout. In addition, the IC50 on Androgen receptor [2] worked out at 340 nM; on Androgen receptor [4] it was 22 nM; at Androgen receptor [5] it was 34 nM; on Androgen receptor [6] it was 240 nM; at Androgen receptor [8] it was 4.2 µM.
In the case of `CCOC(=O)c1c(-c2ccc([N+](=O)[O-])cc2)c(C)n(C)c1C`, the EC50 on Androgen receptor [1], on Androgen receptor [3] and on Androgen receptor [7] was greater than 10 µM each time. Moreover, the IC50 stood at 210 nM at Androgen receptor [2]; 47 nM at Androgen receptor [4]; 30 nM at Androgen receptor [5]; 500 nM at Androgen receptor [6]; 6.2 µM at Androgen receptor [8].
Turning to `CCOC(=O)c1c(-c2ccc([N+](=O)[O-])cc2)c(C)n(-c2ccccc2)c1C`, the EC50 on Androgen receptor [1], on Androgen receptor [3] and at Androgen receptor [7] was greater than 10 µM each time. The IC50 at Androgen receptor [2] was 2100 nM; on Androgen receptor [4], 550 nM; on Androgen receptor [5], 220 nM; on Androgen receptor [6], 4300 nM; at Androgen receptor [8], greater than 10 µM.
Turning to `CCOC(=O)c1c(-c2ccc([N+](=O)[O-])cc2)c(C)n(Cc2ccccc2)c1C`, the EC50 on Androgen receptor [1], at Androgen receptor [3] and on Androgen receptor [7] was greater than 10 µM throughout. Also, the IC50 at Androgen receptor [2] was 160 nM; on Androgen receptor [4] it was 5.5 nM; on Androgen receptor [5], 5.2 nM; on Androgen receptor [6], 340 nM; at Androgen receptor [8] it was 3.2 µM.
Take `CCOC(=O)c1c(-c2ccc([N+](=O)[O-])cc2)c(C)n(CC2CCCCC2)c1C`: the concentration giving a half-maximal response (EC50) at Androgen receptor [1], on Androgen receptor [3] and on Androgen receptor [7] was greater than 10 µM in each case. The IC50 is 3700 nM on Androgen receptor [2]; 310 nM on Androgen receptor [4]; 350 nM on Androgen receptor [5]; 3800 nM at Androgen receptor [6]; 7.2 µM on Androgen receptor [8].
As for `CCOC(=O)c1c(-c2ccc([N+](=O)[O-])cc2)c(C)n(C(=O)c2ccccc2)c1C`, the EC50 on Androgen receptor [1], on Androgen receptor [3] and on Androgen receptor [7] was greater than 10 µM in each case. Besides, the IC50 at Androgen receptor [2] was found to be 1500 nM; at Androgen receptor [4], 150 nM; on Androgen receptor [5], 85 nM; on Androgen receptor [6], 2400 nM; on Androgen receptor [8] it was 7.7 µM.
For `CCOC(=O)c1c(-c2ccc([N+](=O)[O-])cc2)c(C)n(S(=O)(=O)c2ccccc2)c1C`, the EC50 on Androgen receptor [1], on Androgen receptor [3] and at Androgen receptor [7] was greater than 10 µM in each case. In addition, the IC50 on Androgen receptor [2] was 4700 nM; on Androgen receptor [4] it was 130 nM; at Androgen receptor [5] it was 62 nM; on Androgen receptor [6] it was 4700 nM; at Androgen receptor [8], greater than 10 µM.
Take `COC(=O)c1c(-c2ccc([N+](=O)[O-])cc2)c(C)n(Cc2ccccc2)c1C`: the EC50 at Androgen receptor [1], on Androgen receptor [3] and at Androgen receptor [7] was greater than 10 µM throughout. Also, the IC50 turned out to be 150 nM at Androgen receptor [2]; 5 nM at Androgen receptor [4]; 3.8 nM at Androgen receptor [5]; 300 nM on Androgen receptor [6]; 0.74 µM on Androgen receptor [8].
In the case of `Cc1c(C(=O)O)c(-c2ccc([N+](=O)[O-])cc2)c(C)n1Cc1ccccc1`, the EC50 at Androgen receptor [1], on Androgen receptor [3] and on Androgen receptor [7] was greater than 10 µM each time. Besides, the IC50 is 6500 nM on Androgen receptor [2]; 620 nM on Androgen receptor [4]; 190 nM on Androgen receptor [5]; 8700 nM at Androgen receptor [6]; greater than 10 µM on Androgen receptor [8].
For `Cc1c(CO)c(-c2ccc([N+](=O)[O-])cc2)c(C)n1Cc1ccccc1`, the EC50 on Androgen receptor [1], at Androgen receptor [3] and on Androgen receptor [7] was greater than 10 µM in each case. The IC50 was 660 nM on Androgen receptor [2]; 300 nM on Androgen receptor [4]; 92 nM on Androgen receptor [5]; 3800 nM on Androgen receptor [6]; greater than 10 µM on Androgen receptor [8].
Regarding `CC(=O)c1c(-c2ccc([N+](=O)[O-])cc2)c(C)n(Cc2ccccc2)c1C`, the EC50 on Androgen receptor [1], on Androgen receptor [3] and on Androgen receptor [7] was greater than 10 µM throughout. The IC50 at Androgen receptor [2] stood at 900 nM; at Androgen receptor [4], 390 nM; on Androgen receptor [5], 130 nM; at Androgen receptor [6] it was 4600 nM; on Androgen receptor [8], 6.5 µM.
With `Cc1cc(-c2ccc([N+](=O)[O-])cc2)c(C)n1Cc1ccccc1`, the EC50 on Androgen receptor [1], on Androgen receptor [3] and at Androgen receptor [7] was greater than 10 µM each time. The IC50 on Androgen receptor [2] came out at 210 nM; at Androgen receptor [4] it was 6.7 nM; on Androgen receptor [5] it was 2.2 nM; at Androgen receptor [6], 490 nM; on Androgen receptor [8] it was 3.1 µM.
In the case of `COC(=O)c1c(-c2ccccc2)c(C)n(Cc2ccccc2)c1C`, the EC50 at Androgen receptor [1], on Androgen receptor [3] and on Androgen receptor [7] was greater than 10 µM in each case. In addition, the IC50 on Androgen receptor [2] was 1300 nM; on Androgen receptor [4] it was 130 nM; at Androgen receptor [5] it was 65 nM; at Androgen receptor [6] it was 2600 nM; at Androgen receptor [8], 3.7 µM.
Take `COC(=O)c1c(-c2ccc(C#N)cc2)c(C)n(Cc2ccccc2)c1C`: the EC50 on Androgen receptor [1], at Androgen receptor [3] and at Androgen receptor [7] was greater than 10 µM in each case. In addition, the IC50 came to 120 nM on Androgen receptor [2]; 27 nM at Androgen receptor [4]; 23 nM at Androgen receptor [5]; 270 nM at Androgen receptor [6]; 0.71 µM at Androgen receptor [8].
`COC(=O)c1c(-c2ccc(C#N)c(C(F)(F)F)c2)c(C)n(Cc2ccccc2)c1C`: the EC50 at Androgen receptor [1] was 5.4 µM; at Androgen receptor [3] it was greater than 10 µM; on Androgen receptor [7], greater than 10 µM. Also, the IC50 on Androgen receptor [2] turned out to be 690 nM; on Androgen receptor [4] it was 3.9 nM; at Androgen receptor [5], 4.7 nM; on Androgen receptor [6], 320 nM; on Androgen receptor [8] it was 3.3 µM.
Regarding `Cc1c(C#N)c(-c2ccc(C#N)cc2)c(C)n1Cc1ccccc1`, the EC50 at Androgen receptor [1], at Androgen receptor [3] and at Androgen receptor [7] was greater than 10 µM throughout. For the same compound, the IC50 on Androgen receptor [2] came out at 41 nM; on Androgen receptor [4] it was 1.4 nM; at Androgen receptor [5], 3 nM; on Androgen receptor [6], 40 nM; at Androgen receptor [8] it was 0.38 µM. This compound also registered a solubility in data set [9] of 0.35 µg/mL (≈ 1.12 µM).
Consider `Cc1c(C#N)c(-c2ccc(C#N)cc2)c(C)n1Cc1cccnc1`, for which the EC50 was greater than 10 µM on Androgen receptor [1], 3.6 µM on Androgen receptor [3] and 2.2 µM at Androgen receptor [7]. For the same compound, the IC50 came to 190 nM on Androgen receptor [2]; 3.4 nM on Androgen receptor [4]; 23 nM at Androgen receptor [5]; 65 nM at Androgen receptor [6]; 0.18 µM at Androgen receptor [8]. This compound also came in with a solubility in data set [9] of 5.1 µg/mL (≈ 16.3 µM).
For the compound `Cc1c(-c2ccc(C#N)cc2)c(C#N)cn1Cc1cnc(Cl)c(CO)c1`, the EC50 on Androgen receptor [1], on Androgen receptor [3] and at Androgen receptor [7] was greater than 10 µM throughout. Also, the IC50 worked out at 810 nM on Androgen receptor [2]; 490 nM on Androgen receptor [4]; 1100 nM on Androgen receptor [5]; 320 nM on Androgen receptor [6]; 1.4 µM at Androgen receptor [8].
For the compound `Cc1c(C#N)c(-c2ccc(C#N)cc2)cn1Cc1cnc(Cl)c(CO)c1`, the EC50 at Androgen receptor [1], on Androgen receptor [3] and at Androgen receptor [7] was greater than 10 µM each time. For the same compound, the IC50 stood at 910 nM at Androgen receptor [2]; 78 nM on Androgen receptor [4]; 160 nM at Androgen receptor [5]; 170 nM on Androgen receptor [6]; 0.76 µM at Androgen receptor [8].
